Experimental data taken from ChEMBL document CHEMBL1152560, “Substituted 2-arylbenzothiazoles as kinase inhibitors: hit-to-lead optimization” (Bioorg Med Chem, 2009).
pEC50, pIC50: −log10 of the molar value.

How the values were obtained:
Aurora kinase A = biological target: T1, Aurora kinase A (Homo sapiens, UniProt O14965); experiment: Inhibition of Aurora-A by microplate scintillation counting
T1 sequence (O14965 whole entry): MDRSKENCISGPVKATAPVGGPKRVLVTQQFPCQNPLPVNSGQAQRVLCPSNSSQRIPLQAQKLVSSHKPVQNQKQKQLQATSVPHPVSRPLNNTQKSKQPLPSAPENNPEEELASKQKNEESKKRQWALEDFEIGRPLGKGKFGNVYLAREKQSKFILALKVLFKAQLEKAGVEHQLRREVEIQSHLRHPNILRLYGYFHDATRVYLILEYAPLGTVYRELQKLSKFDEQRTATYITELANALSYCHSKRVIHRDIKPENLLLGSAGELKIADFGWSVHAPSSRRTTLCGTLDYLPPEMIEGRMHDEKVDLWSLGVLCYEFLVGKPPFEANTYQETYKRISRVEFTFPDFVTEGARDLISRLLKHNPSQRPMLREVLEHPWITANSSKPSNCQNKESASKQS
In short: (§1)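 Substrates: tetra(LRRWSLG) for Aurora A/B; poly(Ala,Glu,Lys,Tyr)6:2:5:1 for PDGFRβ; poly(Glu,Tyr)4:1 for TIE2 and VEGFR2. Stopped with 2% H3PO4.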

Aurora kinase B = Aurora kinase B (Homo sapiens, UniProt Q96GD4); experiment: Inhibition of Aurora-B by microplate scintillation counting; in short: as §1
[1] = biological target: T2, Epidermal growth factor receptor (Homo sapiens, UniProt P00533); experiment: Inhibition of wild type EGF-R by microplate scintillation counting
[2] = biological target: Vascular endothelial growth factor receptor 2 (Homo sapiens, UniProt P35968); experiment: Inhibition of VEGFR2 by microplate scintillation counting
Angiopoietin-1 receptor [3] = biological target: T3, Angiopoietin-1 receptor (Homo sapiens, UniProt Q02763); experiment: Inhibition of TIE2 by microplate scintillation counting
[4] = biological target: Receptor tyrosine-protein kinase erbB-2 (Homo sapiens, UniProt P04626); experiment: Inhibition of ERBB2 by microplate scintillation counting
In short: (§2)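 Radiometric FlashPlate assay using recombinant kinase (10–200 ng/well) with poly(Glu,Tyr)4:1 substrate. Buffer: 60 mM HEPES-NaOH pH 7.5, 3 mM MgCl2, 3 mM MnCl2, 3 µM orthovanadate, 1.2 mM DTT, PEG 20000, 1 µM [γ-33P]-ATP. Run 80 min at 30 °C, stopped with H3PO4, and 33P incorporation counted.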

[5] = biological target: Platelet-derived growth factor receptor beta (Homo sapiens, UniProt P09619); experiment: Inhibition of PDGFRbeta by microplate scintillation counting; in short: as §1
[6] = biological target: Vascular endothelial growth factor receptor 3 (Homo sapiens, UniProt P35916); experiment: Inhibition of VEGFR3 by microplate scintillation counting; in short: as §2
[7] = biological target: T2, Epidermal growth factor receptor; experiment: Inhibition of EGFR in human HCT116 cells by cellular phosphorylation assay
Angiopoietin-1 receptor [8] = biological target: T3, Angiopoietin-1 receptor; experiment: Inhibition of TIE2 in human HCT116 cells by cellular phosphorylation assay; format: cell-based, HCT-116
In short: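 TIE2 autophosphorylation in cells expressing the receptor. Compound was applied, cells were stimulated, then lysed with phosphoprotein levels preserved. Phosphorylation was quantified by sandwich ELISA with a receptor-specific capture antibody and anti-phosphotyrosine antibody, relative to the stimulated high control.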

Sequence of Platelet-derived growth factor receptor beta (P09619 whole entry): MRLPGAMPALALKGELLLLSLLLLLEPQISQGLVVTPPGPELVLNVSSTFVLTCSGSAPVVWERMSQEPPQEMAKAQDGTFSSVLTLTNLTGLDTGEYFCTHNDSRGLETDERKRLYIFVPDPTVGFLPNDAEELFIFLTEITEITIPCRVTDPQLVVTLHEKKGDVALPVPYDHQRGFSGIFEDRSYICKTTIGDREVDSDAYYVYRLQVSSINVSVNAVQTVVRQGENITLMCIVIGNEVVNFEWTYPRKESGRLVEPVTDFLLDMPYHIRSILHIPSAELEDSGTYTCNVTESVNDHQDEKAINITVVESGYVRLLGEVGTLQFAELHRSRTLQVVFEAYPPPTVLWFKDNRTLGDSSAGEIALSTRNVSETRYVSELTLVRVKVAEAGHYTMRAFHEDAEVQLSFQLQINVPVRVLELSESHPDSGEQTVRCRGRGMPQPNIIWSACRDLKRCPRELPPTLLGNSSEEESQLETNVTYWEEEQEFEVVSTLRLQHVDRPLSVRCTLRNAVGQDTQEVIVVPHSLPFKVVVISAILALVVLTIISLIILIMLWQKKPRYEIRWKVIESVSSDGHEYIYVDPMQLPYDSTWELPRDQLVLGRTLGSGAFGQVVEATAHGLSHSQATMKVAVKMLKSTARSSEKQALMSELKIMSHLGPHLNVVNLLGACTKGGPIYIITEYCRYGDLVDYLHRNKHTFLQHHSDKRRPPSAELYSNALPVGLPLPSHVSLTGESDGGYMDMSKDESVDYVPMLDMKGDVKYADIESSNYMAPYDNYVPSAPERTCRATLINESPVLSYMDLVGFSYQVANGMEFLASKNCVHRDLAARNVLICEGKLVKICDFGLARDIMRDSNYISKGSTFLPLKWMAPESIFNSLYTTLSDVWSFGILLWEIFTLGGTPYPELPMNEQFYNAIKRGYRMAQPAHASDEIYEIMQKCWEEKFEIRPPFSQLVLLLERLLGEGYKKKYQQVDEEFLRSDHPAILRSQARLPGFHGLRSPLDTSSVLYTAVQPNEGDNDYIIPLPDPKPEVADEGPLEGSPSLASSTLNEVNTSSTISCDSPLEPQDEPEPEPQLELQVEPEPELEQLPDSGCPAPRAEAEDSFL
Sequence of Aurora kinase B (Q96GD4 whole entry): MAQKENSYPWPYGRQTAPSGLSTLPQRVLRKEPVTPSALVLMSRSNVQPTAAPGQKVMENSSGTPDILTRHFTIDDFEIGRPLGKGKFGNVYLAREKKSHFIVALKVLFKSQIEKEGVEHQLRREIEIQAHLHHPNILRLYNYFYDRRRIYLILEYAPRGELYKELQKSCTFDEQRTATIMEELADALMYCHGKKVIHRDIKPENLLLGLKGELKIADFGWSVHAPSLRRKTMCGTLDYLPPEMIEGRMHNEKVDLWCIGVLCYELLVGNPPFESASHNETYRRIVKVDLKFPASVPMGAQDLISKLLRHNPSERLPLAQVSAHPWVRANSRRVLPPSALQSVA
Sequence of Receptor tyrosine-protein kinase erbB-2 (P04626 whole entry): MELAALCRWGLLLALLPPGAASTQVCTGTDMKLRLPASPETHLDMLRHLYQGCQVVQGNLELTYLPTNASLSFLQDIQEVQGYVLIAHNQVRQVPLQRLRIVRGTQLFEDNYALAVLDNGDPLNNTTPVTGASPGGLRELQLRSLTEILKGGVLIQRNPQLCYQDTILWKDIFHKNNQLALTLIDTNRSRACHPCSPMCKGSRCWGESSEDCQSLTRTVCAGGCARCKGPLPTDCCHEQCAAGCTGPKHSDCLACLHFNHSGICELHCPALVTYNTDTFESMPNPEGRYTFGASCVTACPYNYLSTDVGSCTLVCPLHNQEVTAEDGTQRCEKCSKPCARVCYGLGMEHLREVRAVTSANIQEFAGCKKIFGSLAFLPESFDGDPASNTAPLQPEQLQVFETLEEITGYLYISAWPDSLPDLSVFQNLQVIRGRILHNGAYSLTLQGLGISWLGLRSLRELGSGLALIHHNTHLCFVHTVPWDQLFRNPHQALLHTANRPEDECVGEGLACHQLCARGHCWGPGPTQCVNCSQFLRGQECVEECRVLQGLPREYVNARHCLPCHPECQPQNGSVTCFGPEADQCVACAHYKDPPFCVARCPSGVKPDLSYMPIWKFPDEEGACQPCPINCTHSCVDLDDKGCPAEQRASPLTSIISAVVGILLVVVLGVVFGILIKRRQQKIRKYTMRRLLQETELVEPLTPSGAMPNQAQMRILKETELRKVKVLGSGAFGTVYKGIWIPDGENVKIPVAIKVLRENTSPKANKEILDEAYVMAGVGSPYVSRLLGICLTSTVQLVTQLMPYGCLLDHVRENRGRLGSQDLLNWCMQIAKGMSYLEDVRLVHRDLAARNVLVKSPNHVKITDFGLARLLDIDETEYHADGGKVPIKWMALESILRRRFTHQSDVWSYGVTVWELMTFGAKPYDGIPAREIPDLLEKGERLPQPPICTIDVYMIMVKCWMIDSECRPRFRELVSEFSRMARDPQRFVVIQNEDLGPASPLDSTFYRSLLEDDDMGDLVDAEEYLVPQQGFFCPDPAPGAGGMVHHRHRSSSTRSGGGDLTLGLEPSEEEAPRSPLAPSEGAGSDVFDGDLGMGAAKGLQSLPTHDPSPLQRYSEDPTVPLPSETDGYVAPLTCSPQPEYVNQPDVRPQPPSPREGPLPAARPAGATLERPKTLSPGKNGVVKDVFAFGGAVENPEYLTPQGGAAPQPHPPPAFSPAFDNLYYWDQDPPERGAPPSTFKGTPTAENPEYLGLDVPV
T3 sequence (Q02763 whole entry): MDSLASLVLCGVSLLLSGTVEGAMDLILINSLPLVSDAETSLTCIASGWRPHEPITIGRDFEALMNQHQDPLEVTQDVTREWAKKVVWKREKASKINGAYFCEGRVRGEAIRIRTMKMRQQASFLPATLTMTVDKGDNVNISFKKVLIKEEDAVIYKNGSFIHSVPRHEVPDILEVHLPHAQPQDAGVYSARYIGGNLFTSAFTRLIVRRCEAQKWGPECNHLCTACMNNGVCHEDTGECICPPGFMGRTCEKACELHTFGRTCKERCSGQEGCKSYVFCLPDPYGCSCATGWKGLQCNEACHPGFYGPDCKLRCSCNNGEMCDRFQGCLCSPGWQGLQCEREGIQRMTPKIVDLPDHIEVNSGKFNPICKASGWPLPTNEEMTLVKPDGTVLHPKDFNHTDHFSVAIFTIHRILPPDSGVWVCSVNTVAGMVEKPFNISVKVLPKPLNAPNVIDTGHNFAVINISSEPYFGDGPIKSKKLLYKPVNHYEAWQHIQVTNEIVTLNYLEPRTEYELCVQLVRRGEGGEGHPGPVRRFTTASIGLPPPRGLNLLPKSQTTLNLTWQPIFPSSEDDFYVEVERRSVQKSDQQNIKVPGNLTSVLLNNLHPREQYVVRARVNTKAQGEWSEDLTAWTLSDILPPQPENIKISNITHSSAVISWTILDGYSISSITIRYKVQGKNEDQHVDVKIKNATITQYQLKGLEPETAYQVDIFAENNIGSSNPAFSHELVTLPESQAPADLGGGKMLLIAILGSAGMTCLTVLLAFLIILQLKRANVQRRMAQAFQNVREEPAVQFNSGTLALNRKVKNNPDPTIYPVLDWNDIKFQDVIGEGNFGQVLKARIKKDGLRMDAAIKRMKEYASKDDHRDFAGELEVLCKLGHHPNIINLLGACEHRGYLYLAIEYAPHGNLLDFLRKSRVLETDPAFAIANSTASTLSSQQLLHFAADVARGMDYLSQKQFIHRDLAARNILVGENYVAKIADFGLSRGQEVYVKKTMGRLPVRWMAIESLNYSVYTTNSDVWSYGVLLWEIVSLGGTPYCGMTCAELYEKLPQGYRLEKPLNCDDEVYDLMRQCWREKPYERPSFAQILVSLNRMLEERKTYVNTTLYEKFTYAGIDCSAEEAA
T2 sequence (P00533 whole entry): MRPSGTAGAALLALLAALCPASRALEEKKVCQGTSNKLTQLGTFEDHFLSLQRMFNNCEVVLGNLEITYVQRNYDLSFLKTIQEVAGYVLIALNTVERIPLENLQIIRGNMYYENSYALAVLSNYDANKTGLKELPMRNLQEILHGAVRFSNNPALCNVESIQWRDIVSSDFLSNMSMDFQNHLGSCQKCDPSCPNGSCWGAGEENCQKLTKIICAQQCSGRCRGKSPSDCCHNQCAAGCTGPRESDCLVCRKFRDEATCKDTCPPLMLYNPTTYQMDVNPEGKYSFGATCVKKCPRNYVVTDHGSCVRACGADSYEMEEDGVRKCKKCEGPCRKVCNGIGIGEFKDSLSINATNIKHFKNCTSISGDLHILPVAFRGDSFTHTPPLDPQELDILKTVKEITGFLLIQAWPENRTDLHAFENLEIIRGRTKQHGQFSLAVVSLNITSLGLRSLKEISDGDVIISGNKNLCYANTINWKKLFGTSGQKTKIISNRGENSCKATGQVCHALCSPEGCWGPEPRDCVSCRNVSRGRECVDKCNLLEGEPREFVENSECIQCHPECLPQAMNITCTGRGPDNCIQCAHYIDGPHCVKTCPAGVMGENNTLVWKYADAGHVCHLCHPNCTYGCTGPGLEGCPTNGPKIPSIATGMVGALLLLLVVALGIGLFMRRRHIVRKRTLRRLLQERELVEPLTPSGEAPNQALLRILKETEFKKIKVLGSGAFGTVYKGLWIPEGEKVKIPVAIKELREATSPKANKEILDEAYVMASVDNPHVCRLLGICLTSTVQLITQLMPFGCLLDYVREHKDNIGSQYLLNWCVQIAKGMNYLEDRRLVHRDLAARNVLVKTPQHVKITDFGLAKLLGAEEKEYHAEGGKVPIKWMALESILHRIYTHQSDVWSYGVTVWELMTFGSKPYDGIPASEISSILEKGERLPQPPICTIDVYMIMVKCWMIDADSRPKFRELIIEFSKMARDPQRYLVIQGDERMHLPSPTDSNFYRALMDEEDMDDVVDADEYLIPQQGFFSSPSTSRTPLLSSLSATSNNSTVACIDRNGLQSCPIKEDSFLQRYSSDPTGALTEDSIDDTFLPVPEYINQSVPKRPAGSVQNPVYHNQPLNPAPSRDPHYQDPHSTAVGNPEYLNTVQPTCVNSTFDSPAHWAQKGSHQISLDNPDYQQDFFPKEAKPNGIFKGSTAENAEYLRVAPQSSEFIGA

Structure (SMILES)	pIC50 (Aurora kinase A)	pIC50 (Aurora kinase B)	pIC50 [1]	pIC50 [2]	pIC50 (Angiopoietin-1 receptor [3])	pIC50 [4]	pIC50 [5]	pIC50 [6]	pEC50 [7]	pEC50 (Angiopoietin-1 receptor [8])
COc1cc2c(Nc3ccc(-c4nc5ccccc5s4)c(C)c3)ncnc2cc1OCCCN1CCN(C)CC1	6.64	6.59		6.46	7.17		5.10	5.82		
COc1cc2c(Nc3ccc(-c4nc5ccccc5s4)cc3C)ncnc2cc1OCCCN1CCN(C)CC1	6.47	6.36			7.42	6.31	5.17	6.47		
COc1cc2c(Nc3ccc(-c4nc5cc(C(F)(F)F)ccc5s4)cc3)ncnc2cc1OCCCN1CCN(C)CC1	7.22	6.92	< 5.00	< 5.00	5.48	< 5.00	5.09	< 5.00	< 5.00	< 5.00
COc1cc2c(Nc3ccc(-c4nc5ccccc5s4)c(OC)c3)ncnc2cc1OCCCN1CCN(C)CC1	6.92	6.52	8.70	5.92	6.96	8.30	5.68	5.15	5.03	< 5.00
COc1cc2c(Nc3ccc(-c4nc5ccc(Cl)cc5s4)cc3)ncnc2cc1OCCCN1CCN(C)CC1	7.27	7.19	6.59	5.60	6.39	5.64	5.10	5.03		
COc1cc2ncnc(Nc3ccc(-c4nc5ccccc5s4)cc3C)c2cc1OCCCN1CCN(C)CC1	5.03	< 5.00	5.85		6.46	5.23	< 5.00			
COc1cc2c(Nc3ccc(-c4nc5ccc(Cl)cc5s4)cc3F)ncnc2cc1OCCCN1CCN(C)CC1	7.07	7.05	5.21	5.65	6.21	< 5.00	5.04	5.52		
COc1cc2ncnc(Nc3ccc(-c4nc5ccccc5s4)cc3F)c2cc1OCCCN1CCN(C)CC1	6.41	6.39	5.35		6.44	< 5.00	5.00			
COc1cc2c(Nc3ccc(-c4nc5ccccc5s4)cc3F)ncnc2cc1OCCCN1CCN(C)CC1	7.59	7.55	6.09	7.21	7.54	5.62	5.36	6.46	< 5.00	5.68
COc1cc2ncnc(Nc3ccc(-c4nc5ccccc5s4)c(O)c3)c2cc1OCCCN1CCN(C)CC1	6.52	6.19	5.48		5.28	< 5.00	5.00			
COc1cc2c(Nc3ccc(-c4nc5ccccc5s4)cc3OC(F)(F)F)ncnc2cc1OCCCN1CCN(C)CC1	6.54	6.28	< 5.00	< 5.00	6.23	< 5.00	5.04	< 5.00		
COc1cc2ncnc(Nc3ccc(-c4nc5ccccc5s4)c(F)c3)c2cc1OCCCN1CCN(C)CC1	6.70	6.17	5.64		5.51	< 5.00	5.06			
COc1cc2ncnc(Nc3ccc(-c4nc5cc(Cl)ccc5s4)cc3)c2cc1OCCCN1CCN(C)CC1	6.40	6.30	< 5.00		5.40	< 5.00	5.00			

Second part, the molecule after the results:

pIC50 (Aurora kinase A)	pIC50 (Aurora kinase B)	pIC50 [1]	pIC50 [2]	pIC50 (Angiopoietin-1 receptor [3])	pIC50 [4]	pIC50 [5]	pIC50 [6]	pEC50 [7]	pEC50 (Angiopoietin-1 receptor [8])	Structure (SMILES)
7.19	7.05	< 5.00	5.48	6.48	< 5.00	5.29	5.77	< 5.00	< 5.00	COc1cc(-c2nc3ccccc3s2)ccc1Nc1ncnc2cc(OCCCN3CCN(C)CC3)c(OC)cc12
5.80	< 5.00	7.82		5.85	7.33	5.42				COc1cc2ncnc(Nc3ccc(-c4nc5ccccc5s4)c(OC)c3)c2cc1OCCCN1CCN(C)CC1
6.16	5.32	7.36		6.29	6.74	5.11				COc1cc2ncnc(Nc3ccc(-c4nc5ccccc5s4)c(Cl)c3)c2cc1OCCCN1CCN(C)CC1
< 5.00	5.38	5.66	5.16							COc1cc2ncnc(Nc3ccc(-c4nc5ccccc5s4)cc3O)c2cc1OC
			5.20							COc1cc2ncnc(Nc3ccc(-c4nc5ccccc5s4)cc3)c2cc1OC
7.85	7.22	7.34	7.92	7.27	7.00	5.85	7.16			COc1cc2c(Nc3ccc(-c4nc5ccccc5s4)cc3)ncnc2cc1OCCCN1CCN(C)CC1
7.62	7.21	< 5.00	6.21	6.29	< 5.00	< 5.00	5.89	< 5.00	< 5.00	COc1cc2c(Nc3ccc(-c4nc5cc(Cl)ccc5s4)cc3)ncnc2cc1OCCCN1CCN(C)CC1
5.89	5.72	< 5.00		5.21	< 5.00	< 5.00				COc1cc(-c2nc3ccccc3s2)ccc1Nc1ncnc2cc(OC)c(OCCCN3CCN(C)CC3)cc12
6.96	6.29				5.66	5.42				COc1cc2ncnc(Nc3ccc(-c4nc5ccccc5s4)cc3)c2cc1OCCCN1CCN(C)CC1
5.48	5.10		< 5.00	< 5.00		< 5.00	< 5.00			COc1cc2c(N(C)c3ccc(-c4nc5ccccc5s4)c(OC)c3)ncnc2cc1OCCCN1CCN(C)CC1
< 5.00	< 5.00	7.20	< 5.00							COc1cc(-c2nc3ccccc3s2)ccc1Nc1ncnc2cc(OC)c(OC)cc12
7.04	7.23	6.96	6.42	6.92	6.11	5.35	6.28	4.48	< 5.00	COc1cc2c(Nc3ccc(-c4nc5ccccc5s4)c(O)c3)ncnc2cc1OCCCN1CCN(C)CC1
7.57	7.11		6.92	7.43	7.42	5.44	6.33		5.00	COc1cc2c(Nc3ccc(-c4nc5ccccc5s4)c(Cl)c3)ncnc2cc1OCCCN1CCN(C)CC1
6.64	6.57	6.46	6.55	6.64	5.44	< 5.00	5.35			COc1cc2c(Nc3ccc(-c4nc5ccccc5s4)cc3O)ncnc2cc1OCCCN1CCN(C)CC1
7.59	7.39	6.14	6.47	6.63	5.16	5.47	6.06	< 5.00	< 5.00	COc1cc2c(Nc3ccc(-c4nc5ccc(F)cc5s4)cc3)ncnc2cc1OCCCN1CCN(C)CC1
6.10	6.10	6.64		6.06	5.64	< 5.00				COc1cc2ncnc(Nc3ccc(-c4nc5ccccc5s4)cc3O)c2cc1OCCCN1CCN(C)CC1
5.92	5.68	< 5.00		< 5.00	< 5.00	< 5.00				COc1cc2ncnc(Nc3ccc(-c4nc5cc(C(F)(F)F)ccc5s4)cc3)c2cc1OCCCN1CCN(C)CC1
7.21	7.32	6.70	6.16	6.41	6.89	< 5.00	5.72			COc1ccc2nc(-c3ccc(Nc4ncnc5cc(OCCCN6CCN(C)CC6)c(OC)cc45)cc3)sc2c1
